Test results as given in ChEMBL document CHEMBL3046353, “Synthesis and fungicidal activity of some 5-membered heterocyclic derivatives containing benzimidazoles” (1993).
Activity calls are given as the source filed them. The rule behind the calls is not given here.

Columns and labels:
Sagittaria latifolia [1] = experiment: Herbicidal activity against Sagittaria latifolia (broadleaf arrowhead) under paddy conditions; type: functional, organism-based
Sagittaria latifolia [2] = experiment: Pre-emergence herbicidal activity against Sagittaria latifolia (broadleaf arrowhead); type: functional, organism-based
Sagittaria latifolia [3] = experiment: Post-emergence herbicidal activity against Sagittaria latifolia (broadleaf arrowhead); type: functional, organism-based
Schoenoplectus acutus [4] = experiment: Herbicidal activity against Schoenoplectus acutus (hardstem bulrush) under paddy conditions; type: functional, organism-based
Schoenoplectus acutus [5] = experiment: Post-emergence herbicidal activity against Schoenoplectus acutus (hardstem bulrush); type: functional, organism-based
Schoenoplectus acutus [6] = experiment: Pre-emergence herbicidal activity against Schoenoplectus acutus (hardstem bulrush); type: functional, organism-based
Echinochloa crus-galli [7] = experiment: Herbicidal activity against Echinochloa crus-galli (barnyard grass) under paddy conditions; type: functional, organism-based
Echinochloa crus-galli [8] = experiment: Post-emergence herbicidal activity against Echinochloa crus-galli (barnyard grass); type: functional, organism-based
Oryza sativa [9] = experiment: Herbicidal activity against Oryza sativa (rice) under paddy conditions; type: functional, organism-based
Echinochloa crus-galli [10] = experiment: Pre-emergence herbicidal activity against Echinochloa crus-galli (barnyard grass); type: functional, organism-based
Oryza sativa [11] = experiment: Pre-emergence herbicidal activity against Oryza sativa (rice); type: functional, organism-based
Abutilon theophrasti [12] = experiment: Post-emergence herbicidal activity against Abutilon theophrasti (velvetleaf); type: functional, organism-based
Oryza sativa [13] = experiment: Post-emergence herbicidal activity against Oryza sativa (rice); type: functional, organism-based
Abutilon theophrasti [14] = experiment: Pre-emergence herbicidal activity against Abutilon theophrasti (velvetleaf); type: functional, organism-based
Convolvulaceae [15] = experiment: Herbicidal activity against Convolvulaceae (morning glory family) under paddy conditions; type: functional, organism-based
Convolvulaceae [16] = experiment: Post-emergence herbicidal activity against Convolvulaceae (morning glory family); type: functional, organism-based
Avena sativa [17] = experiment: Herbicidal activity against Avena sativa under paddy conditions; type: functional, organism-based
Convolvulaceae [18] = experiment: Pre-emergence herbicidal activity against Convolvulaceae (morning glory family); type: functional, organism-based
Avena sativa [19] = experiment: Pre-emergence herbicidal activity against Avena sativa; type: functional, organism-based
Avena sativa [20] = experiment: Post-emergence herbicidal activity against Avena sativa; type: functional, organism-based
Spodoptera litura = experiment: Insecticidal activity against Spodoptera litura; type: functional, organism-based
Tetranychus cinnabarinus = experiment: Insecticidal activity against Tetranychus cinnabarinus (carmine spider mite); type: functional, organism-based
Culex pipiens pallens = experiment: Insecticidal activity against Culex pipiens pallens (mosquito) at 3 to 5 ppm; type: functional, organism-based
Musca domestica = experiment: Insecticidal activity against Musca domestica (house fly); type: functional, organism-based
Rhizoctonia solani = experiment: Fungicidal activity against Rhizoctonia solani at 500 ppm after 7 days by poisoned food technique; type: functional; conditions: 168 h, read-out: GI
Method in brief: (§1)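 Cultures kept on potato dextrose agar. Each compound, dissolved in acetone, was added to potato dextrose agar at a final 500 ppm (w/v) (poisoned food technique). A disc cut from the periphery of a seven-day-old culture was inoculated onto each set. Control sets held potato dextrose agar only. The read-out is percentage inhibition of fungal growth relative to control.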

Helminthosporium = experiment: Fungicidal activity against Helminthosporium oryzae at 500 ppm after 7 days by poisoned food technique; type: functional; conditions: 168 h, read-out: GI; method in brief: as §1

| Structure (SMILES) | Activity (Sagittaria latifolia [1]) | Activity (Sagittaria latifolia [2]) | Activity (Sagittaria latifolia [3]) | Activity (Schoenoplectus acutus [4]) | Activity (Schoenoplectus acutus [5]) | Activity (Schoenoplectus acutus [6]) | Activity (Echinochloa crus-galli [7]) | Activity (Echinochloa crus-galli [8]) | Activity (Oryza sativa [9]) | Activity (Echinochloa crus-galli [10]) | Activity (Oryza sativa [11]) | Activity (Abutilon theophrasti [12]) | Activity (Oryza sativa [13]) | Activity (Abutilon theophrasti [14]) | Activity (Convolvulaceae [15]) | Activity (Convolvulaceae [16]) | Activity (Avena sativa [17]) | Activity (Convolvulaceae [18]) | Activity (Avena sativa [19]) | Activity (Avena sativa [20]) | further results |
| --- | --- | --- | --- | --- | --- | --- | --- | --- | --- | --- | --- | --- | --- | --- | --- | --- | --- | --- | --- | --- | --- |
| Cc1ccc2[nH]c(CSc3nnc(-c4cccc(Cl)c4)n3N)nc2c1 | inactive | inactive | inactive | inactive | inactive | inactive | inactive | inactive | inactive | inactive | inactive | inactive | inactive | inactive | inactive | inactive | inactive | inactive | inactive | inactive | Activity (Spodoptera litura): inactive; Activity (Tetranychus cinnabarinus): inactive; Activity (Culex pipiens pallens): Active; Activity (Musca domestica): inactive; inhibition of growth at 500 ppm (Rhizoctonia solani): 71.2%; inhibition of growth at 500 ppm (Helminthosporium): 82.5% |
| Clc1ccc(-c2nnc(SCc3nc4ccccc4[nH]3)o2)cc1 | inactive | inactive | inactive | inactive | inactive | inactive | inactive | inactive | inactive | inactive | inactive | inactive | inactive | inactive | inactive | inactive | inactive | inactive | inactive | inactive | Activity (Spodoptera litura): inactive; Activity (Tetranychus cinnabarinus): inactive; Activity (Culex pipiens pallens): Active; Activity (Musca domestica): inactive; inhibition of growth at 500 ppm (Rhizoctonia solani): 21.2%; inhibition of growth at 500 ppm (Helminthosporium): 39.7% |
| Nn1c(SCc2nc3ccccc3[nH]2)nnc1-c1cccc(Cl)c1 | inactive | inactive | inactive | inactive | inactive | inactive | inactive | inactive | inactive | inactive | inactive | inactive | inactive | inactive | inactive | inactive | inactive | inactive | inactive | inactive | Activity (Spodoptera litura): inactive; Activity (Tetranychus cinnabarinus): inactive; Activity (Culex pipiens pallens): Active; Activity (Musca domestica): inactive; inhibition of growth at 500 ppm (Rhizoctonia solani): 61.2%; inhibition of growth at 500 ppm (Helminthosporium): 89.3% |
